Assay results taken from ChEMBL document CHEMBL1146029, “The synthesis and in vitro testing of structurally novel antibiotics derived from acylnitroso Diels-Alder adducts” (2006).
The source made the active and inactive calls. The calls are words filed in the database; no cut-off is given here.

Columns and labels:
Mycobacterium = experiment: Antibacterial activity against wild type Mycobacterium vaccae IMET10670 by agar diffusion assay; type: functional, Mycolicibacterium vaccae
Procedure, shortened: (§1)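 Test bacteria at 10^6 CFU/ml were suspended in melted nutrient agar and poured into Petri dishes. 9 mm wells were cut and each filled with 50 µl of a 0.2 mM compound solution. Inhibition zones were read after 18 h at 37 °C. Growth of colonies inside the zone was flagged.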

Klebsiella pneumoniae = experiment: Antibacterial activity against Klebsiella pneumoniae ATCC 8308 by agar diffusion assay; type: functional; procedure, shortened: as §1
Candida albicans = experiment: Antifungal activity against Candida albicans BMSY 212 by agar diffusion assay; type: functional
Procedure, shortened: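 Agar-well diffusion: Candida albicans at 10^6 CFU/ml was seeded in melted nutrient agar and poured into plates. Compound was loaded as 50 µl of a 0.2 mM solution into 9 mm holes. Plates were incubated at 30 °C and the inhibition zones recorded.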

Enterococcus faecalis = experiment: Antibacterial activity against VRE Enterococcus faecalis 1528 by agar diffusion assay; type: functional; procedure, shortened: as §1
Escherichia coli [1] = experiment: Antibacterial activity against TEM1 beta-lactamase Escherichia coli IV-3-2 by agar diffusion assay; type: functional; procedure, shortened: as §1
Escherichia coli [2] = experiment: Antibacterial activity against Escherichia coli X580 by agar diffusion assay; type: functional; procedure, shortened: as §1
Enterobacter cloacae = experiment: Antibacterial activity against ampC beta-lactamase Enterobacter cloacae P99 by agar diffusion assay; type: functional
Staphylococcus aureus [3] = experiment: Antibacterial activity against wild type Staphylococcus aureus SG 511 by agar diffusion assay; type: functional; procedure, shortened: as §1
Staphylococcus aureus [4] = experiment: Antibacterial activity against MRSA Staphylococcus aureus 134/93 by agar diffusion assay; type: functional; procedure, shortened: as §1
Escherichia coli [5] = experiment: Antibacterial activity against Escherichia coli ATCC 33475 by agar diffusion assay; type: functional; procedure, shortened: as §1
Salmonella enterica = experiment: Antibacterial activity against Salmonella enterica ATCC 13311 by agar diffusion assay; type: functional; procedure, shortened: as §1
Escherichia coli [6] = experiment: Antibacterial activity against wild type Escherichia coli DC0 by agar diffusion assay; type: functional; procedure, shortened: as §1
Pseudomonas aeruginosa = experiment: Antibacterial activity against PSE1 beta-lactamase Pseudomonas aeruginosa IV-3-13 by agar diffusion assay; type: functional; procedure, shortened: as §1
[7] = system: Beta-lactamase (Bacillus cereus); experiment: Inhibition of Bacillus cereus penicillinase

SMILES	inhibition zone (IZ) (Mycobacterium) [mm]	inhibition zone (IZ) (Klebsiella pneumoniae) [mm]	inhibition zone (IZ) (Candida albicans) [mm]	inhibition zone (IZ) (Enterococcus faecalis) [mm]	inhibition zone (IZ) (Escherichia coli [1]) [mm]	inhibition zone (IZ) (Escherichia coli [2]) [mm]	inhibition zone (IZ) (Enterobacter cloacae) [mm]	inhibition zone (IZ) (Staphylococcus aureus [3]) [mm]	inhibition zone (IZ) (Staphylococcus aureus [4]) [mm]	inhibition zone (IZ) (Escherichia coli [5]) [mm]	inhibition zone (IZ) (Salmonella enterica) [mm]	inhibition zone (IZ) (Escherichia coli [6]) [mm]	inhibition zone (IZ) (Pseudomonas aeruginosa) [mm]	inhibition [7]
O=C(Cc1ccccc1)NCC(=O)N1O[C@H](C(=O)O)C[C@@H]1C(=O)O	0	0	0	0	0	26	0	0	0	0	0	0	0	
C[C@@H](NC(=O)Cc1ccccc1)C(=O)N1O[C@H](C(=O)O)C[C@@H]1C(=O)O		0				25				0	0			
C[C@H](NC(=O)Cc1ccccc1)C(=O)N1O[C@H](C(=O)O)C[C@@H]1C(=O)O		0				20				0	0			inactive
CO/N=C(\C(=O)N[C@@H]1C(=O)N2C(C(=O)O)=C(COC(C)=O)CS[C@H]12)c1csc(N)n1 [CEFOTAXIME]	0			22	28		0	26	0			21		
O=C(O)c1cn(C2CC2)c2cc(N3CCNCC3)c(F)cc2c1=O [CIPROFLOXACIN]	38			24	27			29	0				35	
N[C@@H](C(=O)N[C@@H]1C(=O)N2C(C(=O)O)=C(Cl)CC[C@H]12)c1ccccc1 [LORACARBEF ANHYDROUS]	0			0	23		0	28	0			24	0	
CC1(C)S[C@@H]2[C@H](NC(=O)Cc3ccccc3)C(=O)N2[C@H]1C(=O)O [PENICILLIN G]		12				54				23	37			
